Test results: ChEMBL document CHEMBL1221219, “Selective blockade of 2-arachidonoylglycerol hydrolysis produces cannabinoid behavioral effects” (Nat Chem Biol, 2009)
Active and inactive are the calls of the source. The rule behind the calls is not given here.

Columns and labels:
[1] = target: T1, Diacylglycerol lipase-alpha (Homo sapiens) (UniProt Q9Y4D2); test: Inhibition of recombinant DAGLalpha expressed in HEK293 cells assessed as hydrolysis of 1-stearoyl-2-arachidonoyl-glycerol to 2-AG at 10 uM after 30 mins by LC-MS method; format: cell-based
T1 sequence (whole entry): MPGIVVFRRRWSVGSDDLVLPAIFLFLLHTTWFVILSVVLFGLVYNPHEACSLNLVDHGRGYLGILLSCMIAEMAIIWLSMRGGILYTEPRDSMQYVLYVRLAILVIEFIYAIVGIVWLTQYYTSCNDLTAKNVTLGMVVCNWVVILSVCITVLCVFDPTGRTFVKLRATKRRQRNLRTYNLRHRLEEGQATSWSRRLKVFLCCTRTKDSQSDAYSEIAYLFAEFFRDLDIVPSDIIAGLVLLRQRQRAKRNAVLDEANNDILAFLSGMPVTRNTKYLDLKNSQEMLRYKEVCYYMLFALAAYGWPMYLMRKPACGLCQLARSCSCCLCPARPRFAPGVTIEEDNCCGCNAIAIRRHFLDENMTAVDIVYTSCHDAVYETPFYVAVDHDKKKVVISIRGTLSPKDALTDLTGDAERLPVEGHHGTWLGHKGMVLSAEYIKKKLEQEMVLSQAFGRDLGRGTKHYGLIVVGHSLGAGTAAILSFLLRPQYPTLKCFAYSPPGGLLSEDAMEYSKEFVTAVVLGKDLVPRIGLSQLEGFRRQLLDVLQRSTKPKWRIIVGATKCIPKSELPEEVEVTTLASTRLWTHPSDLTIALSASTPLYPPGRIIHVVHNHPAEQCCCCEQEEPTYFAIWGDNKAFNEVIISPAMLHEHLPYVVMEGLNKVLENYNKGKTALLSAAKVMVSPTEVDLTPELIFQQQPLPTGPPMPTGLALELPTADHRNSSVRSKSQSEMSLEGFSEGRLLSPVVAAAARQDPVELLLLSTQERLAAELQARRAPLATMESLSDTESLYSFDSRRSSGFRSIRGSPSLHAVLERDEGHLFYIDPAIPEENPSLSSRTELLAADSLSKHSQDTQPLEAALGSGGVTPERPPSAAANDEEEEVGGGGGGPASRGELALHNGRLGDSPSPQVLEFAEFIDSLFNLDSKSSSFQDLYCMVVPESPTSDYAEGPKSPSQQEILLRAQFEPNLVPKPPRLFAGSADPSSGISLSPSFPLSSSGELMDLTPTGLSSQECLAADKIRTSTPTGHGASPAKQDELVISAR

[2] = tested on: Mus musculus; test: Inhibition of MAGL in C57B1/6J mouse brain membrane at 16 mg/kg, ip after 4 hrs by competitive activity-based protein profiling-MudPIT method; format: functional, organism-based; parameters: dose 16 mg/kg
Outline: (§1)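 After i.p. dosing in 4:1 PEG300:Tween80, male C57Bl/6J mice were killed at 4 h. Brain membrane proteomes from treated and vehicle mice were labelled with FP-biotin. Labelled proteins were enriched on avidin, digested on-bead with trypsin and analysed by multidimensional LC-MS. Proteins were identified by SEQUEST, and dosed samples were compared with vehicle.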

[3] = tested on: Mus musculus; test: Inhibition of AADACL1 in C57B1/6J mouse brain membrane at 16 mg/kg, ip after 4 hrs by competitive activity-based protein profiling-MudPIT method; format: functional, organism-based; parameters: dose 16 mg/kg
Outline: (§2)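 Mice were dosed 16 mg kg^-1 i.p. or vehicle and killed at 4 h. Brain membrane proteomes were labelled with FP-biotin, avidin-enriched, trypsin-digested on bead, analysed by multidimensional LC-MS and identified by SEQUEST.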

[4] = tested on: Mus musculus; test: Inhibition of BAT5 in C57B1/6J mouse brain membrane at 16 mg/kg, ip after 4 hrs by competitive activity-based protein profiling-MudPIT method; format: functional, organism-based; parameters: dose 16 mg/kg; outline: as §2
[5] = tested on: Mus musculus; test: Inhibition of TPP2 in C57B1/6J mouse brain membrane at 16 mg/kg, ip after 4 hrs by competitive activity-based protein profiling-MudPIT method; format: functional, organism-based; parameters: dose 16 mg/kg; outline: as §1
[6] = tested on: Mus musculus; test: Inhibition of AChE in C57B1/6J mouse brain membrane at 16 mg/kg, ip after 4 hrs by competitive activity-based protein profiling-MudPIT method; format: functional, organism-based; parameters: dose 16 mg/kg; outline: as §2
[7] = tested on: Mus musculus; test: Inhibition of ACOT2 in C57B1/6J mouse brain membrane at 16 mg/kg, ip after 4 hrs by competitive activity-based protein profiling-MudPIT method; format: functional, organism-based; parameters: dose 16 mg/kg; outline: as §2
[8] = tested on: Mus musculus; test: Inhibition of RBBP9 in C57B1/6J mouse brain membrane at 16 mg/kg, ip after 4 hrs by competitive activity-based protein profiling-MudPIT method; format: functional, organism-based; parameters: dose 16 mg/kg; outline: as §1
[9] = tested on: Mus musculus; test: Antinociceptive activity against formalin-induced pain in C57B1/6J mouse assessed as paw lifting or licking during late phase (20-40 mins) at 40 m/kg, po administered 2 hrs before formalin challenge pretreated with rimonabant; format: functional, organism-based
[10] = tested on: Mus musculus; test: Induction of hypothermia in C57B1/6J mouse at 16 mg/kg, ip; format: functional, organism-based; parameters: dose 16 mg/kg
Outline: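 Male C57Bl/6J mice, 6-8 weeks, 20-26 g, given 16 mg kg^-1 i.p. in 4:1 v/v PEG300:Tween80 at 4 μl g^-1; vehicle controls received PEG300:Tween80 alone. Cannabinoid effects were scored in the tetrad test.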

[11] = target: T2, Fatty-acid amide hydrolase 1 (Mus musculus) (UniProt O08914); conditions: C57B1/6J, Brain, Membrane, 10 uM
T2 sequence (whole entry): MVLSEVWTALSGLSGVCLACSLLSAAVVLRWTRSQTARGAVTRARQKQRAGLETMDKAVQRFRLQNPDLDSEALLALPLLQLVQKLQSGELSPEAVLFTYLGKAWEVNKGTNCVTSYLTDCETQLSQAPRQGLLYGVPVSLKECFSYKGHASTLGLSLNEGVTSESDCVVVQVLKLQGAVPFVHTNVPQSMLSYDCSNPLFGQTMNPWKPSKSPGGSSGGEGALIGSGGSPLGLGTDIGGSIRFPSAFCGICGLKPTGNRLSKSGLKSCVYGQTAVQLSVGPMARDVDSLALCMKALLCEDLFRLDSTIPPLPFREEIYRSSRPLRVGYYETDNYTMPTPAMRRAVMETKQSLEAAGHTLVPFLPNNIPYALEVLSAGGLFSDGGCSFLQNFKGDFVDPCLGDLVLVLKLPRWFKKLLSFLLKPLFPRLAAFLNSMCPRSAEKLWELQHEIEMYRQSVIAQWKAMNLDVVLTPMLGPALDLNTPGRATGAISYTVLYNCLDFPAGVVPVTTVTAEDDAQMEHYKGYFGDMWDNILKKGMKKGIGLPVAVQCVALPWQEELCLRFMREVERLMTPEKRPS

## O=C(Oc1ccc([N+](=O)[O-])cc1)N1CCC(C(O)(c2ccc3c(c2)OCO3)c2ccc3c(c2)OCO3)CC1
[1]
  inhibition: inactive
[2]
  inhibition: Active
[3]
  inhibition: inactive
[4]
  inhibition: inactive
[5]
  inhibition: inactive
[6]
  inhibition: inactive
[7]
  inhibition: inactive
[8]
  inhibition: inactive
[9]
  Activity: inactive
[10]
  Activity: Active
[11]
  inhibition: Active
